In ChEMBL document CHEMBL4513216, “Probing the Open Global Health Chemical Diversity Library for Multistage-Active Starting Points for Next-Generation Antimalarials” (ACS Infect Dis, 2020):

Test: Toxicity liver stage against HepG2, at 10uM
Assay type: cell-based
Set-up: test concentration 10 uM, cell line HepG2-A16-CD81EGFP
Conditions: human, HepG2-A16-CD81EGFP cells; read-out: INHIBITION
Procedure, shortened: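 Uninfected HepG2-A16-CD81EGFP cells, 3 × 10^3 per well, 1536-well, plated on prespotted compound at 10 μM final, parasite-free screening media added to match infected plates; puromycin 10 μM positive, DMSO 0.5% negative; run in parallel with 48 h PbLuc assay at 37 °C, 5% CO2; viability by CellTiter-Glo luminescence, normalized to controls.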

| SMILES | cytotoxicity at 10 µM [%] |
| --- | --- |
| CNC(=O)c1sccc1S(=O)(=O)Nc1ccc(C)cc1 | 11.4 |
| CCc1cc(CN(C)C(=O)c2cnn[nH]2)on1 | 7.48 |
| Cc1noc2ncnc(N(C)Cc3ccco3)c12 | 2.57 |
| Cc1n[nH]cc1C(=O)N1CCCC(c2cccc(-n3ccnc3)n2)C1 (stereo unspecified) | -9.69 |
| CC(C(=O)Nc1ccc(N2CCCC2)nc1)n1cncn1 (stereo unspecified) | -6.19 |
| Cc1oc(NC(=O)C(C)N2CCN(C(=O)C3CC3)CC2)c(C#N)c1C (stereo unspecified) | -18.6 |
| COc1ccc(CC(=O)N2CCN(c3nccn3C)CC2)cc1 | 5.06 |
| COc1ccc(-c2nnc(SC(C)C(=O)NCC(C)C)[nH]2)c(OC)c1 (stereo unspecified) | 83.5 |
| CC(C)C[C@H](NC(=O)CNC(=O)OC(C)(C)C)C(=O)OC(C)(C)C | 11.9 |
| CCCn1ccnc1CN1C[C@@H](CN2CCCCC2)[C@@H](CO)C1 | 0.945 |
| Cc1nc(N2CCCOC(Cn3cccn3)C2)c2sccc2n1 (stereo unspecified) | 35.5 |
| CC(C(=O)O)N1CCc2onc(-c3ccc4c(c3)OCO4)c2C1 (stereo unspecified) | -6.46 |
| CCCC(C)(C)NC(=O)c1cnc(CC)s1 | 10.2 |
| Cc1cnc(C(=O)Nc2cc(F)ccc2OCC2CCCO2)cn1 (stereo unspecified) | -4.83 |
| O=C(NC1CC(=O)N(C2Cc3ccccc3C2)C1)c1cnccn1 (stereo unspecified) | 0.661 |
| CC(C)c1nnc(NCc2cc3n(n2)CCN(C2CCCCC2)C3)s1 | -4.63 |
| Cc1ccc(OCC2CCCN(c3cc(C(N)=O)ccn3)C2)cc1 (stereo unspecified) | 11.1 |
| Cc1cc(C)c2c(c1)C1(CC(=O)Nc3c1cnn3C(C)C)C(=O)N2 (stereo unspecified) | -2.51 |
| COCCCN(C)C(=O)c1cccc(Nc2cnccn2)c1 | -8.43 |
| COc1ccccc1N1CCC(CNCc2c(C)nn(C)c2OC)C1 (stereo unspecified) | 5.28 |
| CCCc1nnc(NC(=O)NC(C)Cn2cccn2)s1 (stereo unspecified) | -4.05 |
| COc1ccc(-c2nonc2N)cc1 | -7.97 |
| Cc1ncc(-c2ccccn2)c(CCNC(=O)CCC2CCCO2)n1 (stereo unspecified) | 11.7 |

| SMILES | cytotoxicity at 10 µM [%] |
| --- | --- |
| CCn1cc(-c2n[nH]c(=O)n2-c2ccc(OC)c(OC)c2)c(C)n1 | -9.91 |
| CCN(Cc1cnn(C)c1)C[C@H]1CC[C@@H](Cc2ccc(CO)cc2)O1 | 5.95 |
| CN1CCc2c(NC(=O)NCc3ccccc3Cl)cccc21 | 3.65 |
| Cc1sc(NS(=O)(=O)c2ccccc2)nc1C(=O)NC1CC1 | 5.73 |
| CCc1cccc(N2CCC(NC(=O)c3ccncc3)CC2)c1 | -13.9 |
| Cc1cc(S(=O)(=O)N2CCc3ccc(F)cc32)cc(C(=O)O)c1C | 3.2 |
| CN(CCOc1ccc(Cl)cc1)Cc1ccc(S(=O)(=O)N(C)C)o1 | 33.6 |
| Cc1ccoc1C(=O)NC(CC(C)C)C(=O)N1CCC(CO)CC1 (stereo unspecified) | 0.794 |
| Cn1cccc1C(=O)N1CCC2(CC1)CN(c1ccccc1)C(=O)CO2 | -79.1 |
| CN(C)CCOc1ccc(CNC(=O)c2cccc3[nH]ncc23)cc1 | 7.99 |
| CCCNC(=O)c1cc(C(C)C)nc(N2CCCCC2)n1 | 15.8 |
| O=C(c1cscn1)N1CCC2(CC1)CN(c1ccccn1)CCO2 | -71 |
| Cc1cc2[nH]c(CN3CCOC(c4ccc(F)cc4)C3)cc(=O)n2n1 (stereo unspecified) | -4.89 |
| CSC1(CNC(=O)N(C)Cc2ccc(C)s2)CCOCC1 | -46.5 |
| CC(=O)N1CCCN(Cc2csc(C)n2)c2ccccc21 | 0.00333 |
| Cc1cnn(CC2CN(CC(=O)N(C)Cc3cnn(C)c3)CCO2)c1 (stereo unspecified) | -18.4 |
| O=C(NCC1CCN(CCc2ccccc2)C1)NCC1(O)CCC1 (stereo unspecified) | -0.128 |
| OCC(O)CSCc1cc(Cl)ccc1Cl (stereo unspecified) | -147 |
| Cc1nc(CN2CCCC(NCc3nc4ccccc4s3)C2)no1 (stereo unspecified) | -0.84 |
| COC(=O)CNC(=O)CSCc1nc(O)c2cc(C)sc2n1 | 1.45 |
| O=C(NCc1cncc2c1CCN(CC1CCOC1)C2)c1ccno1 (stereo unspecified) | 13 |
| O=C(c1nnn(-c2ccc(F)cc2)n1)N(CCO)Cc1ccccc1 | 1.56 |
| Cc1nc(CNCC2CCCN2c2cccnn2)cs1 (stereo unspecified) | -6.26 |

| SMILES | cytotoxicity at 10 µM [%] |
| --- | --- |
| CN1CCCc2cc(CNC(=O)c3ccc(NC4CC4)nc3)ccc21 | -3.03 |
| Cc1c(C(=O)NC(C)C(C)C)nnn1-c1cccc2c1CCN(C)C2 (stereo unspecified) | -9.03 |
| Cc1cccc(CN2C(=O)CCC23CCN(C(=O)NC(C)C)CC3)n1 | 5 |
| COc1ccc(C(=O)N2C[C@@H](O)[C@H](NCCc3ncccc3C)C2)cc1 | -3.71 |
| Cn1cc(-c2cnc(N3CCOCC3)nc2)cc1C(=O)O | -14.6 |
| Cc1cc(C(=O)NC(C)c2nnn[nH]2)c2ccc(C)c(C)c2n1 (stereo unspecified) | -10.7 |
| Cc1nc(C(=O)N(C)C)nn1-c1ccccc1C(C)C | -0.665 |
| CCN(CC)C(=O)[C@@H]1C[C@@H](NC(=O)c2cccc(N(C)C)c2)CN1C | 6.69 |
| CCn1c(C)nnc1SCCn1cc(-c2nccs2)nn1 | 2.91 |
| Cc1nc(S(=O)(=O)CCn2cccn2)n(C2CCCCC2)c1C | -5.58 |
| N#CCCN(CC1CCOC1)Cn1ccc(-c2ccsc2)n1 (stereo unspecified) | -2.68 |
| COc1ccc(Cl)cc1NC(=O)N1CCc2nc(NC(C)=O)sc2C1 | 12.1 |
| O=C(NC1CC2(CCN(CCO)CC2)Oc2ccccc21)c1csnn1 (stereo unspecified) | -101 |
| N#Cc1ccc(CS(=O)(=O)NC(=O)COc2ccc3c(c2)CCC3)cc1 | 1.13 |
| c1cncc(N2CCCn3nnc(COCC4CC4)c3C2)c1 | 5.5 |
| COC[C@@]12CCC[C@@H]1CN(C(=O)N1CCCC1)C2 | 7.9 |
| Clc1ccc(-n2cnnc2CCCN2CCOCC2)cc1 | 5.52 |
| COCCN(C)C(=O)c1nc2c(s1)CCCN2c1ncccn1 | -131 |
| O=C(CCCn1cncn1)N1CCC2(CC1)[C@H](O)C[C@@H]2OCCO | 5.3 |
| COc1ccc2c(c1)C(C(=O)N(C)CCCc1cnn(C)c1)CC(=O)N2 (stereo unspecified) | -46.9 |
| Cc1cc(-c2cnc(N3CCNC(=O)C3)nc2-c2cccnc2C)on1 | -6.9 |
| Cc1cc(C)n(-c2ccc(CNCc3ccc(C)o3)cn2)n1 | -6.57 |
| Cc1nc(C2CCCN(C(=O)c3ccoc3)C2)no1 (stereo unspecified) | -13.1 |

| SMILES | cytotoxicity at 10 µM [%] |
| --- | --- |
| Cc1ccccc1NC(=O)Nc1cc(N2CCCC2)ncn1 | -7.73 |
| O=C(CC1CC1)NCc1cn2c(n1)CN(Cc1cccc(F)c1)CC2 | -85.8 |
| COCCN1CCCC1c1cccc2c1OCCO2 (stereo unspecified) | -9.54 |
| Cc1cc(C(=O)N2CCCC(c3cc(C(F)(F)F)[nH]n3)C2)[nH]n1 (stereo unspecified) | -6.79 |
| CN(C)S(=O)(=O)N(C)C(c1cccnc1)c1ccc(F)c(F)c1 (stereo unspecified) | -3.53 |
| COCC(C)(O)CNC(=O)c1cc(-c2cc(OC)ccc2OC)nn1C (stereo unspecified) | -6.42 |
| O=C(CC(F)(F)F)N1CCc2onc(Cn3cccn3)c2C1 | 0.635 |
| COc1cc(C)nc(N2CCN(C(=O)CCc3ccncc3)CC2)n1 | -5 |
| Cc1csc(CNCc2c(C)nn(C)c2N2CCOCC2)n1 | -9.07 |
| COc1ccc(C(=O)N(C)Cc2c(C)noc2C)cn1 | -12.9 |
| Cc1ccc(Cl)c(CN2CCC3(CC2)C(C(=O)O)CC(=O)N3C)c1F (stereo unspecified) | 2.64 |
| Cc1nc(C)n(CC(C)C(=O)N2CCC(CN3CCOCC3)CC2)n1 (stereo unspecified) | 0.635 |
| CC(C)=CCN1C[C@@H]2CC[C@H]1CN(Cc1coc(C)n1)C2 | 1.25 |
| O=C1[C@@H]2CN(Cc3ccccn3)C[C@H]2CCN1c1cncnc1 | -115 |
| COc1c(C2CCCN2CC(=O)Nc2cc(C)on2)c(C)nn1C (stereo unspecified) | -1.19 |
| CCc1cnc(N2CC[C@@H]3CN(C(=O)c4ccco4)CCO[C@@H]3C2)nc1 | 9.22 |
| CCN1CCN(c2ccc(C(=O)NCCn3ccnc3)cc2F)CC1 | 10.8 |
| Cc1ccc(-c2n[nH]cc2CNCC2CCc3nnc(C)n3C2)cc1 (stereo unspecified) | -8.35 |
| NC(=O)COc1ccc(C2NC(=O)CN2Cc2ccc(Br)cc2)cc1 (stereo unspecified) | -7.38 |
| Cc1nc(C)n(CC2CCCCN2CC(=O)NC2CCOCC2)n1 (stereo unspecified) | -9.32 |
| Cc1cccc(C(C(=O)N2CC(c3ccccn3)C2)N(C)C)c1 (stereo unspecified) | -13.1 |
| CC(=O)N1CCCn2nc(CNS(=O)(=O)N3CCC(C)CC3)cc2C1 | 9.91 |
| Cc1ncc2c(c1CNC(=O)C1(C)CCCO1)CCNC2 (stereo unspecified) | -45.6 |

| SMILES | cytotoxicity at 10 µM [%] |
| --- | --- |
| CC(C)C(=O)N1CCN(C(=O)N(C)C)CC2(CC(=O)N(C)C2)C1 (stereo unspecified) | -21 |
| CC(C)=CCN1Cc2nnc(C3CCOCC3)n2C(Cc2c[nH]cn2)C1 (stereo unspecified) | -9.36 |
| COc1ccc(CN2C[C@@H]3C(CC(=O)N4CCCC4)[C@@H]3C2)cc1 (stereo partly specified) | -13.8 |
| Cc1cc(NC(=O)CN2CCN(c3nccs3)C(C)C2)on1 (stereo unspecified) | -5.35 |
| CC(C)NC(=O)N1CCC2(CC1)CN(C(=O)NC(C)C)CCO2 | 11.8 |
| O=C(NCCCOCC1CC1)Nc1ccc(F)cc1 | 3.09 |
| CCN1CCOC(CNCc2cccc(OCc3ccccn3)c2)C1 (stereo unspecified) | -13.4 |
| O=c1cc2c(nn1CN1CCOCC1)CCC2 | 1.31 |
| CCN1CCN(C)C2(CCN(C(=O)CC(F)(F)F)CC2)C1=O | 0.797 |
| COc1cccc(COCC(O)CN2CC(n3cccn3)C2)c1 (stereo unspecified) | -8.52 |
| O=C(c1cccc2c1OCO2)N1CCCC(n2ccnc2)C1 (stereo unspecified) | -3.29 |
| CCCN1C(=O)CC2(CCCNC2)C1=O (stereo unspecified) | 4.1 |
| NC(=O)CN1CCCN(C(=O)c2ccc(SC(F)F)cc2)CC1 | -6.08 |
| Cc1nc(C)n(C2CCCN(C(=O)CCCn3ccnc3)C2)n1 (stereo unspecified) | 2.24 |
| CCOc1cccc2c1OCC(=O)N(c1ccc3c(c1)OCCO3)C2 | 13.1 |
| CN(C)C(=O)N1CCN(C)c2ncccc2C1 | -4.14 |
| O=C(NCCN1CCCC1)c1nc2c(o1)CN(c1ncccn1)C2 | 1.24 |
| Nc1cc(-c2cccs2)nn(CC(=O)NCC2CCCCC2)c1=O | -3.09 |
| COc1ccc(NC(=O)N2CCCCC2c2ncc[nH]2)cc1 (stereo unspecified) | 10.4 |
